{"source": "paper PMC9890135", "about": "(Molecular Cancer Therapeutics, 2022)", "key": {"SNU-5 tumors": {"tested_on": "SNU-5 tumors", "test": "SNU-5 xenograft tumor growth", "format": "in vivo, mice", "conditions": "14 days, oral", "how_it_was_run": "(§1)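 Human tumour cells inoculated into the rear flank. Mice randomised at mean volumes of ~200 mm3 (Hs 746T), ~120 mm3 (MDA-MB-231), ~100 mm3 (NCI-H441) or ~90 mm3 (SNU-5). Oral gavage once daily with test compound or vehicle. Tumour volume and body weight measured at least twice weekly. […], using mean volumes at extraction and dosing start.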"}, "peripheral leukocytes": {"tested_on": "peripheral leukocytes", "test": "Peripheral immunocytes by flow cytometry in MC38 tumor-bearing mice", "format": "in vivo", "conditions": "7 days, XL092 30 mg/kg", "how_it_was_run": "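Female C57BL/6 mice (5–6 weeks) inoculated s.c. with 1 × 10^6 MC38 cells, randomised at ~200 mm3. […] single-cell suspensions surface-stained with a lineage panel plus fixable viability dye. Medians compared by Mann–Whitney U.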"}, "CT26 tumors": {"tested_on": "CT26 tumors", "test": "CT26 syngeneic colorectal cancer survival model", "format": "in vivo, mice", "conditions": "XL092 30 mg/kg orally once a day, anti-PD-1 10 mg/kg every 3–4 days i.p.", "how_it_was_run": "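CT26 syngeneic mice randomised at ~90 mm3. Treatment: oral test compound 30 mg/kg once daily for 34 days, with or without anti-PD-1 antibody (10 mg/kg i.p. every 3–4 days for 5 weeks, diluted in sterile PBS), or vehicle. Animals sacrificed at tumour volume 2,500 mm3; survival analysed by Kaplan–Meier.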"}, "MC38 tumors": {"tested_on": "MC38 tumors", "test": "MC38 syngeneic tumor model, XL092 and ICI combination studies", "format": "in vivo, mice", "conditions": "XL092 3 mg/kg orally once a day, anti-PD-1 5 mg/kg twice a week for 2 weeks i.p., 35 days"}, "[1]": {"tested_on": "panel of 405 protein kinases", "test": "KinaseProfiler 33P radiometric kinase assay, panel", "format": "biochemical", "how_it_was_run": "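Radiometric 33P-phosphoryl transfer assay measuring catalytic activity of recombinant active kinase domains across the profiling panel.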"}, "NCI-H441 tumors": {"tested_on": "NCI-H441 tumors", "test": "NCI-H441 xenograft tumor growth", "format": "in vivo, mice", "conditions": "21 days, oral", "how_it_was_run": "as §1"}, "[2]": {"tested_on": "human xenograft murine models", "test": "Murine xenograft models overall", "format": "in vivo, mice", "conditions": "after 14 days of daily 10 mg/kg treatments", "how_it_was_run": "as §1"}}, "data": [{"smiles": "CNC(=O)c1cc2c(Oc3ccc(NC(=O)C4(C(=O)Nc5ccc(F)cc5)CC4)cc3)ccnc2cc1OC", "note": "[XL092]", "values": [{"measurement": "Tumor growth inhibition", "setting": "SNU-5 tumors; 3 mg/kg/day", "value": 54.2, "unit": "%"}, {"measurement": "Tumor growth inhibition", "setting": "SNU-5 tumors; 10 mg/kg/day", "value": 94.7, "unit": "%"}, {"measurement": "peripheral CD4+ T cells relative to vehicle", "setting": "peripheral leukocytes", "value": "significant increases"}, {"measurement": "peripheral B cells relative to vehicle", "setting": "peripheral leukocytes; antibodies 5 mg/kg", "value": "significant increases"}, {"measurement": "peripheral myeloid cells relative to vehicle", "setting": "peripheral leukocytes; antibodies 5 mg/kg", "value": "significant decreases"}, {"measurement": "survival to the end of the 34-day dosing regimen", "setting": "CT26 tumors", "value": 20, "unit": "%"}, {"measurement": "TGI compared with vehicle", "setting": "MC38 tumors", "value": "significant TGI"}, {"measurement": "activity against serine or threonine kinases", "setting": "[1]; kinase profiling", "value": "No activity"}, {"measurement": "inhibition of additional RTKs and TKs", "setting": "[1]; single concentration of 1 μmol/L, panel of 405 protein kinases", "value": "≥ 70", "unit": "%"}, {"measurement": "Tumor growth inhibition", "setting": "NCI-H441 tumors; 1 mg/kg/day", "value": 68.3, "unit": "%"}, {"measurement": "Tumor regression (%)", "setting": "NCI-H441 tumors; 3 mg/kg/day", "value": 5.6, "unit": "%"}, {"measurement": "Tumor regression (%)", "setting": "NCI-H441 tumors; 10 mg/kg/day", "value": 67.7, "unit": "%"}, {"measurement": "Tumor regression (%)", "setting": "NCI-H441 tumors; 30 mg/kg/day", "value": 72.1, "unit": "%"}, {"measurement": "Tumor regression (%)", "setting": "NCI-H441 tumors; 60 mg/kg/day", "value": 86.1, "unit": "%"}, {"measurement": "TGI (summary over several models)", "setting": "[2]", "value": "≥ 70", "unit": "%"}]}]}
